ChEMBL document CHEMBL1123722, “Comparative antitumor studies on platinum(II) and platinum(IV) complexes containing 1,2-diaminocyclohexane” (J Med Chem, 1987)

Tests used:
B16 = assay: Antitumor activity against B16 tumor ascite cells implanted ip in BDF1 mice was determined at a dose of 1.6-2 mg/kg; format: functional, organism-based; conditions: Mus musculus
L1210 = assay: Antitumor activity against 10E6 L1210 ascites cells implanted ip in CDF1 mice was determined after a dose of 6-10 mg/kg; format: functional, organism-based; conditions: Mus musculus
Outline: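 CDF1 mice implanted with 1 × 10⁶ L1210 ascites cells ip. Complexes were suspended in 0.9% NaCl with a drop of Tween 80 and given ip on day 1 after tumor inoculation. Groups were five treated mice and 10 leukemic controls. Mice were observed daily. Activity is % T/C: median survival time of treated ÷ untreated controls × 100.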

Sequence: CISPLATIN
- T/C (B16): 167%
- T/C (L1210): 150%
